From ChEMBL document CHEMBL5036342, “Indomethacin-based PROTACs as pan-coronavirus antiviral agents” (Eur J Med Chem, 2021) come the findings set out here.

Data set [1] relates to Vero C1008. Briefly: Cytotoxicity against African green monkey Vero E6 cells assessed as reduction of cell viability measured after 72 hrs by MTT assay. Conditions: chlorocebus sabaeus, vero c1008, 72 h. Format: cell-based. In short, it runs like this: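 Uninfected Vero E6 cells were exposed to compound for 72 h and viability read by MTT. CC50 is the concentration reducing viability by 50%.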
(In general: Formazan colour is commonly taken as a measure of viable cells.)

Data set [2] concerns Human coronavirus 229E. Put plainly: Antiviral activity against Human coronavirus 229E infected in human MRC5 cells assessed as inhibition of plaque formation measured after 3 days by Plaque reduction assay. The format is functional, organism-based. Conditions: MRC5, 72 h. The procedure, abridged:
(§1)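 MRC-5 cells were seeded at 6×10^4 per well and infected the next day with 80 PFU per well. After the inoculum was removed, the overlay held graded compound concentrations, 3% FBS and 0.6% methylcellulose. Monolayers were fixed and stained after 3 days, and plaques counted. EC50 is the concentration giving 50% plaque inhibition, with 95% profile-likelihood CI. n = 3 independent experiments in duplicate.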
In general terms: Plaques are areas of infected cells; plaque reduction assays count them against a control.

Data set [3] in a line: Selectivity index, ratio of CC50 for cytotoxicity against African green monkey Vero E6 cells to EC50 for antiviral activity against SARS-COV2/Padova/2020 infected in African green monkey Vero E6 cells. Conditions: read-out: Ratio CC50/EC50. Format: toxicity, cell-based, Vero C1008.
Data set [4] can be described thus: Selectivity index, ratio of CC50 for cytotoxicity against African green monkey Vero E6 cells to EC50 for antiviral activity against SARS-COV2/NL/2020 infected in African green monkey Vero E6 cells. Format: toxicity, cell-based, Vero C1008. Conditions: read-out: Ratio CC50/EC50.
The subject of data set [5] is MRC5. Briefly: Cytotoxicity against human MRC5 cells assessed as reduction in cell viability measured after 72 hrs by MTT assay. The format is cell-based. Conditions: mrc5, 72 h. The procedure, abridged: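 MRC-5 cells were exposed to compound for 72 h and viability read by MTT. CC50 is the concentration reducing viability by 50%.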
Data set [6] concerns SARS-CoV-2. Put plainly: Antiviral activity against SARS-COV2/Padova/2020 infected in African green monkey Vero E6 cells assessed as inhibition of plaque formation measured after 3 days by Plaque reduction assay. Conditions: Severe acute respiratory syndrome coronavirus 2, Padova/2020, Vero C1008, 72 h. Format: functional, organism-based.
In data set [7] the test system is Human coronavirus OC43. Briefly: Antiviral activity against Human coronavirus OC43 infected in human MRC5 cells assessed as inhibition of plaque formation measured after 3 days by Plaque reduction assay. Format: functional, cell-based. Conditions: Betacoronavirus 1, MRC5, 72 h. The procedure, abridged:
as §1

In data set [8] the test system is SARS-CoV-2. Put plainly: Antiviral activity against SARS-CoV-2/NL/2020 infected in African green monkey Vero E6 cells assessed as inhibition of plaque formation measured after 3 days by Plaque reduction assay. Conditions: Severe acute respiratory syndrome coronavirus 2, NL/2020, Vero C1008, 72 h. Format: functional, organism-based.
Data set [9] deals with Canine coronavirus. Briefly: Antiviral activity against Canine coronavirus infected in dog A-72 cells assessed as inhibition of viral replication. Conditions: Alphacoronavirus 1, A-72. The format is functional, cell-based.
Data set [10] has as its system SARS-CoV. Put plainly: Antiviral activity against SARS-CoV infected in African green monkey Vero E6 cells assessed as inhibition of viral replication. The format is functional, organism-based. Conditions: Severe acute respiratory syndrome-related coronavirus, Vero C1008.
In data set [11] the test system is SARS-CoV-2. Put plainly: Antiviral activity against SARS-CoV-2 infected in African green monkey Vero E6 cells assessed as reduction in virus induced cytopathic effect measured after 4 days by MTT assay. The format is functional, organism-based. Conditions: Severe acute respiratory syndrome coronavirus 2, Vero C1008, 96 h.
The nature of data set [12]: Cytotoxicity against African green monkey Vero E6 cells infected with SARS-CoV-2 assessed as reduction of cell viability measured after 48 hrs by MTT assay. Format: cell-based, Vero C1008. Conditions: chlorocebus sabaeus.

What is called CC50 is the concentration at which the toxic effect on the cells reaches its halfway point. The term EC50 denotes the concentration that produces a half-maximal response. In general, IC50 refers to the concentration that gives 50% inhibition.

In the case of `COc1ccc2c(c1)c(CC(=O)NCCN1CCN(C(=O)CCC(=O)N[C@H](C(=O)N3C[C@H](O)C[C@H]3C(=O)N[C@@H](C)c3ccc(-c4scnc4C)cc3)C(C)(C)C)CC1)c(C)n2C(=O)c1ccc(Cl)cc1`, the figures for the cytotoxic concentration (CC50) in [1] and in [5] were over 250 µM and 238 µM, respectively. Also, the EC50 came to 3.2 µM in data set [2], 29.8 µM in data set [6], 2.5 µM in [7] and 21.5 µM in data set [8]. For the same compound, the selectivity ratio in data set [3] is over 8; in data set [4], over 12.

On to `COc1ccc2c(c1)c(CC(=O)NCCCCCCC(=O)N[C@H](C(=O)N1C[C@H](O)C[C@H]1C(=O)N[C@@H](C)c1ccc(-c3scnc3C)cc1)C(C)(C)C)c(C)n2C(=O)c1ccc(Cl)cc1`, for which the half-maximal cytotoxic concentration (CC50) in [1] is over 200 µM; in data set [5] it was over 250 µM. In addition, the EC50 turned out to be 36.5 µM in data set [2], 25.4 µM in data set [6], 4.7 µM in data set [7] and 18.1 µM in data set [8]. Also, the selectivity ratio is over 8 in [3] and over 11 in [4].

Take `COc1ccc2c(c1)c(CC(=O)NCCOCCOCC(=O)N[C@H](C(=O)N1C[C@H](O)C[C@H]1C(=O)N[C@@H](C)c1ccc(-c3scnc3C)cc1)C(C)(C)C)c(C)n2C(=O)c1ccc(Cl)cc1`: in data set [1], the 50% cytotoxic concentration (CC50) was over 200 µM. For the same compound, the selectivity ratio in [3] and in [4] was over 4 in each case. Also, the EC50 in [6] and in data set [8] was over 50 µM in each case.

With `CCC(CC)COC(=O)[C@H](C)N[P@](=O)(OC[C@H]1O[C@@](C#N)(c2ccc3c(N)ncnn23)[C@H](O)[C@@H]1O)Oc1ccccc1` [REMDESIVIR], the CC50 in data set [1] is 373 µM. Also, the selectivity ratio in data set [3] turned out to be 1490; in data set [4], 2490. Further, the values for the EC50 in data set [6] and in data set [8] were 0.25 µM and 0.15 µM, respectively.

For `COc1ccc2c(c1)c(CC(=O)NCCCCC(=O)N[C@H](C(=O)N1C[C@H](O)C[C@H]1C(=O)N[C@@H](C)c1ccc(-c3scnc3C)cc1)C(C)(C)C)c(C)n2C(=O)c1ccc(Cl)cc1`, the CC50 in [1] is over 200 µM. For the same compound, the selectivity ratio in data set [3] and in data set [4] was over 4 in each case. Further, the EC50 in data set [6] and in [8] was over 50 µM in each case.

For the compound `COc1ccc2c(c1)c(CC(=O)O)c(C)n2C(=O)c1ccc(Cl)cc1` [INDOMETHACIN], the IC50 in data set [9] is 5 µM; in data set [10], 50 µM. Further, the LC50 in [9] (read-out: LD50 (the source's name)) was found to be 550 µM. Also, the CC50 in data set [1] is over 500 µM. Also, the concentration for a half-maximal effect (EC50) was over 400 µM in [11] and 94.9 µM in [8]. In addition, in data set [12], the CC50 at 48 h is over 100 µM. Moreover, the selectivity ratio in [4] was over 5.
